This is an account of results in ChEMBL document CHEMBL1133511, “Contribution of the adenine base to the activity of adenophostin A investigated using a base replacement strategy” (J Med Chem, 2000).

The nature of test [1]: Tested for equilibrium competition binding to InsP3 receptor in hepatic membranes using 1.3-1.8 nM [3H]Ins(1,4,5)P3 as the radioligand. It is filed as functional, cell membranes, Rattus norvegicus, Liver, Membrane. A digest of the protocol: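 Rat liver membranes (perfused, homogenized, Percoll-purified), 0.1 mg protein/tube in 50 mM Tris, 1 mM EDTA, pH 8.3, incubated 5 min at 4 °C with [3H]Ins(1,4,5)P3 plus competing ligand; bound separated by centrifugation (20000g, 5 min), counted by scintillation. Kd and Hill coefficient from equilibrium competition; means ± SEM of 4 independent experiments.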

Test [2] is filed under the species Rattus norvegicus. The test can be described thus: Tested for concentration of ligand causing half maximal response of Calcium ion release from permeabilised hepatocytes. It is filed as functional. The conditions noted are these: Hepatocyte. The method in brief: (§1)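 Permeabilized rat hepatocytes loaded to steady state with 45Ca2+ (5 min, 37 °C) in cytosol-like medium (140 mM KCl, 20 mM NaCl, 2 mM MgCl2, 1 mM EGTA, 300 µM CaCl2, 20 mM Pipes, pH 7.0) with 1.5 mM ATP, creatine phosphate/kinase, 10 µM FCCP; 1.25 µM thapsigargin added, 30 s later agonist for 60 s; store 45Ca2+ by rapid filtration. Four-parameter logistic fit; means ± SEM, 6-15 experiments.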

For test [3], the species on record is Rattus norvegicus. The test can be described thus: Tested for percentage of intracellular calcium ion stores released in rat hepatocytes. The format is functional, Hepatocyte. A digest of the protocol:
as §1
(In general: Calcium flux is commonly read through the fluorescence of an indicator in the cells.)

With `O=P(O)(O)O[C@@H]1[C@H](O)[C@@H](O[C@H]2[C@@H](OP(=O)(O)O)[C@H](n3cnc4cncnc43)O[C@@H]2CO)O[C@@H](CO)[C@H]1OP(=O)(O)O` [PURINOPHOSTIN], the Ki in test [1] was determined as 0.8 nM. The EC50 in test [2] came out at 18 nM. Moreover, the Max response in test [3] is reported as 52%.

With `Nc1ncnc2c1ncn2[C@@H]1O[C@H](CO)[C@@H](O[C@H]2O[C@@H](CO)[C@@H](OP(=O)(O)O)[C@H](OP(=O)(O)O)[C@@H]2O)[C@H]1OP(=O)(O)O`, the affinity in test [1] corresponds to a Ki of 0.45 nM. Further, the EC50 in test [2] turned out to be 14 nM. For the same molecule, in test [3], the Max response was determined as 51%.

As to `O=P(O)(O)O[C@@H]1[C@H](O)[C@@H](O)[C@@H](OP(=O)(O)O)[C@H](OP(=O)(O)O)[C@@H]1O`, the inhibitory constant (Ki) in test [1] worked out at 2.72 nM. The EC50 in test [2] was determined as 119 nM. In addition, the Max response in test [3] came out at 55%.

Turning to `O=P(O)(O)O[C@@H]1[C@H](O)[C@@H](O[C@H]2[C@@H](OP(=O)(O)O)[C@H](n3ccnc3)O[C@@H]2CO)O[C@@H](CO)[C@H]1OP(=O)(O)O`, in test [1], the Ki was determined as 2.19 nM. In test [2], the EC50 came to 108 nM. Further, the Max response in test [3] amounted to 57%.

By Ki is commonly meant the equilibrium dissociation constant of an inhibitor or competing ligand from its target. Low values mean a stronger hold on the target, high ones a looser hold on the target. Usually EC50 stands for the concentration that produces a half-maximal response.
